A short description of data set [1]: Cytotoxicity against mouse 661W-A11 cells assessed as reduction in cell viability at 1 to 1000 uM incubated for 48 hrs by MTT assay. The following applies: 661w-a11, 48 h, dose 1-1000 µM. The format is toxicity, cell-based. A digest of the protocol:
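661W-A11 rod-like mouse photoreceptor line (1 mg/mL glucose DMEM, 10% FBS, 37 °C, 5% CO2), seeded 6000 cells/well; next day exposed to scaling concentrations (1 μM to 1 mM) for 48 h in H2O or DMSO vehicle, matched vehicle controls. MTT 1 mg/mL, 90 min at 37 °C; formazan dissolved in isopropanol, OD 570 nm; untreated cells set as 100% viability; at least three biological replicates.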
On the technique in general: Tetrazolium dyes change colour on reduction, which living cells bring about.

Data set [2] concerns Primary photoreceptor cell. Kind of data set: Neuroprotective activity in rd1 mouse Primary photoreceptor cells harboring loss of function mutation in Pde6b gene assessed as reduction in cell death at 50 uM administered at day 10 of differentiation and measured after 24 hrs by TUNEL assay. The format is functional, cell-based. A digest of the protocol:
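Neurosphere-derived retinal stem cells from rd1 mouse eyes differentiated in vitro into photoreceptors. 50 µM compound or vehicle added on day 10; TUNEL on day 11 (24 h exposure), scored as TUNEL+/DAPI+ nuclei by fluorescence microscopy. ≥3 biological replicates, mean ± SD.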

Data set [3] deals with 661W-A11. Kind of data set: Neuroprotective activity against zaprinast induced mouse 661W-A11 cells assessed as increase in cell viability at 50 uM preincubated for 2 hrs followed by zaprinast addition at 200 uM and measured after 48 hrs by MTT assay. The format is functional, cell-based. As to conditions: time 50.0 hrs. In outline: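 661W-A11 cells seeded 6000/well; 24 h later pretreated 2 h with 50 µM compound, then 200 µM zaprinast 48 h with compound present. MTT 1 mg/mL for 90 min at 37 °C, formazan in isopropanol, OD 570 nm. Viability normalized to matched vehicle (H2O or DMSO) set at 100%. ≥3 biological replicates, mean ± SD.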

Data set [4] has as its system 661W-A11. In words: Neuroprotective activity against zaprinast induced mouse 661W-A11 cells assessed as reduction in cell death at 50 uM preincubated for 2 hrs followed by zaprinast addition at 200 uM and measured after 48 hrs by TUNEL assay. The format is functional, cell-based. The following applies: time 50.0 hrs. A digest of the protocol:
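661W-A11 cells seeded 20,000/well; 2 h pretreatment with 50 µM compound, then 200 µM zaprinast 48 h. Fixed in 2% paraformaldehyde, permeabilized in citrate/0.1% Triton X-100 on ice, TUNEL (TMR red) 30 min at 37 °C, DAPI counterstain, fluorescence microscopy. Death = TUNEL+ cells/DAPI+ cells. ≥3 biological replicates, mean ± SD.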

Data set [5] is described as follows: Neuroprotective activity against zaprinast induced mouse 661W-A11 cells assessed as increase in cell viability at 1 to 1000 uM preincubated for 2 hrs followed by zaprinast addition at 200 uM and measured after 48 hrs by MTT assay relative to control. The format is functional. The following applies: dose 1-1000 µM, time 50 hrs. A digest of the protocol: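 661W-A11 rod-like cells (DMEM 1 mg/mL glucose, 10% FBS, 37 °C, 5% CO2) seeded 6000/well; next day pretreated 2 h with 1 µM–1 mM compound, then 200 µM zaprinast 48 h with compound present. MTT 1 mg/mL, 90 min at 37 °C, formazan in isopropanol, OD 570 nm. EC50 from dose–response curve; ≥3 biological replicates, mean ± SEM.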

Active and inactive are the calls of the source. The rule behind the calls is not given here.

Turning to `CCN(CC)CC.O=c1c2nc(Br)n([C@@H]3O[C@@H]4COP(=S)(S)O[C@H]4[C@H]3O)c2nc2[nH]c(-c3ccccc3)cn12` (some centres undefined), the Activity entry in data set [1] is reported as “Non-Toxic”. The outcome (in data set [2]; with 661W-A11 [3]; in the data set with 661W-A11 [4]) was Active.
Consider `O=c1c2nc(Br)n([C@@H]3O[C@@H]4CO[P@@]([O-])(=S)O[C@H]4[C@H]3O)c2nc2[nH]c(-c3ccccc3)cn12.[Na+]`, for which the result (in data set [2]; in the data set on 661W-A11 [3]; with 661W-A11 [4]) was Active. Also, the Activity result in data set [5] is on record as “<=70%”.
`CCN(CC)CC.O=c1c2nc(Br)n([C@@H]3O[C@@H]4CO[P@](O)(=S)O[C@H]4[C@H]3O)c2nc2[nH]c(-c3ccccc3)cn12`: the outcome (in data set [2]; in the data set on 661W-A11 [3]; in the data set with 661W-A11 [4]) was Active. Also, the Activity entry in data set [5] is “<=70%”.
Take `O=c1c2nc(Br)n([C@@H]3O[C@@H]4COP(=O)(O)O[C@H]4[C@H]3O)c2nc2[nH]c(-c3ccccc3)cn12`: the result in the data set on 661W-A11 [3] and in the data set with 661W-A11 [4] was inactive.

(Values after ChEMBL document CHEMBL5506026, “New Improved cGMP Analogues to Target Rod Photoreceptor Degeneration” (J Med Chem, 2024).)
